Screening results: PubChem BioAssay, several laboratories
PostGolgi yeast: growth inhibition of a yeast mutant, post-Golgi transport screen; post-Golgi transport phenotypic cell assay; inhibition, % at 10 µM; 98,000 compounds, 0.9% hits;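 also: yeast cells grown in 1536-well plates; yeast grown about 18 h at 30C before absorbance read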
PostGolgi ctrl: inhibits growth of the yeast control strain; efflux-deficient yeast background strain, growth absorbance A615, 16 h; inhibition, % at 10 µM; 98,000 compounds, 5% hits; AID 738
Ecoli tolC: E. coli tolC mutant growth inhibition. E. coli BW25113 tolC mutant growth, OD615. growth inhibition, % at 10 µM (by protocol). 65,000 compounds, 2.2% hits. AID 573;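 active = growth inhibition at or above a cutoff equal to the mean over every tested compound plus 3 SD, cut at about 60% in these data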;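 also: growth measured after 20 h incubation at 37 °C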
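Doses: one dose of 10 µM final / Material: E. coli BW25113 ΔtolC::kan, tolC deletion mutant strain / Buffer or medium: LB with kanamycin 50 µg/mL / Evaluation: percent growth inhibition / Detection: optical density read at 615 nm / Incubation: 37 °C, 20 h exposure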
Ecoli WT expand: E. coli BW25113 growth inhibition, expanded screen; OD600 absorbance; growth inhibition, % at 100 µM; 98,000 compounds, 0.15% hits; AID 710;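 active = growth inhibition above about 50% at one test dose, limit read from the data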;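 also: growth measured after 20 h incubation at 37 °C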
Cav3 T inh: human Cav3.2 channel inhibition, primary screen. Cav3.2-expressing cells, Fluo-4 calcium fluorescence FDSS; hits give low values. 100,000 compounds, 4% hits. O95180. B-score at 10 µM;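 active = single-dose well whose peak fluorescence ratio is a statistical outlier from its plate by either plate-standardised score or position-corrected B-score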
The depositor's hits bear a star; . = no result given. Hits are enriched below; roughly 8.4% of the tested compounds scored in any of these assays. Rule as the data show it, unless noted: active = inhibition above about 30%; inactive = the rest.

SMILES	PostGolgi yeast	PostGolgi ctrl	Ecoli tolC	Ecoli WT expand	Cav3 T inh
CCCN1C2CCCC1CC(NC(=S)Nc1cc(C)ccc1C)C2 (configuration not stated)	.	.	.	.	0.072
COC(=O)C[C@H]1c2ccccc2S(=O)(=O)N1C(C)C	.	.	.	.	-0.74
CC1CCC(NC(=O)C2CCN(C(=O)NC3CCCCC3)CC2)CC1 (configuration not stated)	17	3	-20	3	0.43
COC(=O)c1ccc(C2=NOC(C)(c3nnc(-c4cccc(Cl)c4)o3)C2)cc1 (configuration not stated)	.	.	.	.	1.2
Cc1ccc(NC(=O)CN(C)C(=O)CSc2nc3ccccc3c(=O)n2Cc2ccco2)cc1	5	9	.	-8	.
CCOC(=O)c1cnc(SC)nc1Oc1cccc(NS(=O)(=O)c2ccc(C)cc2)c1	-1	3	.	-41	-2.5
O=S(=O)(Nc1nccs1)c1ccc(Cl)cc1	12	3	.	18	-3.4*
O=C(Nc1nc2ccccc2[nH]1)C12CC3CC(CC(C3)C1)C2	-9	22	.	-5	-0.36
C=CCOC(=O)C1=C(C)NC(SCC(=O)Nc2ccccc2)=C(C#N)C1c1ccco1 (configuration not stated)	12	3	.	-5	-0.2
O=C(Nc1ccc(Cl)cn1)c1ccc(-c2cc(Cl)ccc2Cl)o1	2	-1	.	-5	.
N#Cc1nc(Cc2ccccc2)oc1N1CCC(Cc2ccccc2)CC1	-5	9	29	-24	-5.2*
O=C(CCCN1CC=C(n2c(=O)[nH]c3ccccc32)CC1)c1ccc(F)cc1	.	.	5	.	-0.88
CCOCCn1c(SCc2cccc(C)c2)nc2c1c(=O)[nH]c(=O)n2C	6	41*	13	-2	0.13
N#Cc1nc(COc2ccccc2Cl)oc1N1CCCCCC1	0	7	10	-3	0.58
CCn1nc(C)c(NC(=O)CCSc2nc(-c3ccco3)cc(C(F)(F)F)n2)c1C	-3	7	.	-10	0.91
OC1CCN(c2c3c(nc4cc(-c5cccc(F)c5)nn24)CCCC3)CC1	0	88*	13	3	-0.093
Cn1c(=O)c2c(nc(N3CCCCC3)n2CCSc2nc3ccccc3s2)n(C)c1=O	5	10	21	2	-1.7
CC(C)C(=O)NC(=S)Nc1ccc(S(=O)(=O)NC(C)(C)C)cc1	4	10	.	-3	-1.1
O=C(CC(=O)c1ccccc1O)c1cccc(F)c1	10	38*	89*	12	-3.2
CN(Cc1ccccc1)S(=O)(=O)c1ccc(NS(=O)(=O)Cc2ccccc2)cc1	1	10	.	-27	-3.8*
COCCCNC(=O)C1C2C=CC3(CN(Cc4ccc(C)cc4)C(=O)C13)O2 (configuration not stated)	-7	33*	-11	3	0.38
Cc1noc(C)c1S(=O)(=O)N(CC(=O)Nc1ccc2c(c1)OCO2)c1ccc(C(C)C)cc1	-17	2	-2	-6	-3.5
Cc1cc(Br)ccc1NC(=O)CN1C(=O)C2C3CC(c4ccccc4)C(C3)C2C1=O (configuration not stated)	2	53*	.	-10	.
Cc1ccc(Cn2c(NCCc3ccccc3)nc3c2c(=O)n(C)c(=O)n3C)cc1	-6	-4	-15	-3	-0.25
CC1(c2ccccc2)CC(C)(C)N2C(=O)C3(C(C#N)=C(N)Oc4cc(O)ccc43)c3cccc1c32 (configuration not stated)	-3	20	.	-2	-4.9*
SMILES	PostGolgi yeast	PostGolgi ctrl	Ecoli tolC	Ecoli WT expand	Cav3 T inh
CC(C)OCCCN1C=C2C(=O)C(C)(OC(=O)CCc3ccccc3)C(=O)C=C2C=C1c1ccc(C#N)cc1 (configuration not stated)	.	.	.	.	0.39
CSc1nsc(SCC(=O)Nc2c(C)n(C)n(-c3ccccc3)c2=O)n1	8	9	4	6	-0.025
CCOc1cc(-c2c(C#N)c(=O)[nH]c3c2c(C)nn3-c2ccc(F)cc2)ccc1O	-6	2	97*	1	-2.6
COc1ccc(CN2CC(C(=O)NCCCN3CCOCC3)CC2=O)cc1 (configuration not stated)	-5	35*	-26	5	-0.63
CCSc1nnc(NC(=O)C(Cc2ccccc2)n2cccc2)s1 (configuration not stated)	-1	10	3	-3	-0.018
COc1ccccc1NC(=O)CNC(=O)c1ccccc1C	-2	-6	.	9	0.4
CCOC(=O)c1cccc(NC(=O)c2c(NCc3ccccc3)[nH]c(=O)[nH]c2=O)c1	.	.	.	.	-0.41
O=Nc1c(O)n(Cc2cccc(Cl)c2)c2ccccc12	18	28	.	28	-4.4*
O=C1NC(=S)SC1=C1CCCCCC1	8	64*	21	-1	-2.9
O=C(Nc1nc(=S)ss1)c1ccc(Cl)cc1Cl	-1	20	.	44	-11*
CCCOC(=O)C1NC(=O)N2C(C(=O)OCCC)C(C)(C)S[C@H]12 (some centres not stated)	.	.	.	.	0.23
CCC1CCCCN1c1nc2c(c(=O)n(C)c(=O)n2C)n1CCSc1nc2ccccc2o1 (configuration not stated)	.	.	10	.	.
CCOC(=O)c1ccccc1NC(=O)CSc1nnc(COc2ccccc2)n1CC	-9	18	50	-9	-5.7*
CCc1nc(SCC(=O)N2CCN(c3ccccc3)CC2)c2oc3ccccc3c2n1	-3	33*	.	-17	-0.59
Clc1ccc(Cn2ncc3c(NCc4ccccc4)ncnc32)cc1	-6	41*	.	-7	-6.9*
O=C(CN1CCC(NC(=O)Cc2ccccc2)CC1)Nc1cccc2ccccc12	-26	-2	.	-1	1.9
Cc1ccc(Cl)cc1NC(=O)c1cnn2c1NC(c1ccco1)CC2C(F)(F)F (configuration not stated)	41*	58*	.	-2	-2.8
Cc1c(C(=O)N2CCCCC2)oc2ccc(S(=O)(=O)N3CC(C)CC(C)C3)cc12 (configuration not stated)	-4	15	91*	2	.
CC1=C(C(=O)Nc2cc(-c3cccc(F)c3)[nH]n2)C2(CCCCC2)OC1=O	2	32*	35	11	-0.14
CC(C)c1ccc(C(=O)CC2(O)C(=O)N(CN3CCOCC3)c3ccccc32)cc1 (configuration not stated)	-7	0	.	0	-5.8*
O=C(N/N=C/c1cccs1)c1cccc2cc[nH]c12	0	1	.	4	0.17
Cc1n[nH]c(C)c1S(=O)(=O)N(CC(=O)Nc1ccc2c(c1)OCCO2)c1ccc(C(C)C)cc1	-1	4	66*	-3	-0.75
N#Cc1nc(COc2ccccc2Cl)oc1NCc1ccc(F)cc1	16	12	16	-7	0.21
Cc1cccc(-n2ncc3c(NCc4ccc5c(c4)OCO5)ncnc32)c1	-3	18	76*	0	-0.57
CCOC(=O)c1ccc2c(c1)N(Cc1ccccc1C)C(=O)c1ccccc1S2=O (configuration not stated)	2	31*	14	-9	.
Cc1ccc(-c2nnc3sc(CCc4ccccc4)nn23)cc1	6	30*	67*	-4	-0.011
CCCCN(CC)CCNc1c(NC2CCN(C(=O)OCC)CC2)c(=O)c1=O	-4	36*	-21	0	-0.68
Cc1ccc(S(=O)(=O)NCC(=O)OC(C(=O)c2ccccc2)c2ccccc2)cc1 (configuration not stated)	-1	8	.	13	-3.5*
O=C(Cn1c(=O)sc2ccccc21)Nc1ccccc1	5	3	.	1	1.5
CCCCNc1c2c3c(cccc3n(C)c1=O)C(=O)c1ccccc1-2	2	58*	.	-26	-5.2*
